Measurements published in ChEMBL document CHEMBL1221342, “Synthesis and in vitro antitumor activity of new 4,5-dihydropyrazole derivatives” (Bioorg Med Chem, 2010).

Key:
[1] = system: CCRF-CEM; assay: Growth inhibition of human CCRF-CEM cells after 48 hrs by SRB assay; format: functional
Summary of the method: (§1)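 NCI 60-cell-line screen. Cells grown in RPMI1640 with 5% fetal calf serum and 2 mM L-glutamine, with inoculum density set by cell line. Preincubated 24 h, then given compound in DMSO at 10^-4 to 10^-8 M (five 10-fold steps) for 48 h continuous exposure. Growth measured by SRB protein assay. GI50, TGI and LC50 reported as –log molar.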

[2] = system: HL-60(TB); assay: Growth inhibition of human HL-60(TB) cells after 48 hrs by SRB assay; format: functional; settings: HL-60, 48 h
Summary of the method: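 NCI 60-cell-line screen: cells grown in RPMI1640 with 5% fetal calf serum and 2 mM L-glutamine, preincubated 24 h, then exposed to compound in DMSO at five concentrations (10^-4 to 10^-8 M) for 48 h continuous exposure. Growth estimated by sulforhodamine B protein assay; reported as pGI50 (-log molar concentration inhibiting net cell growth by 50%).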

[3] = system: MOLT-4; assay: Growth inhibition of human MOLT4 cells after 48 hrs by SRB assay; format: functional; settings: MOLT-4, 48 h; summary of the method: as §1
[4] = system: SR; assay: Growth inhibition of human SR cells after 48 hrs by SRB assay; format: functional; summary of the method: as §1
[5] = system: EKVX; assay: Growth inhibition of human EKVX cells after 48 hrs by SRB assay; format: functional; summary of the method: as §1
[6] = system: NCI-H460; assay: Growth inhibition of human NCI-H460 cells after 48 hrs by SRB assay; format: functional; settings: NCI-H460, 48 h; summary of the method: as §1
[7] = system: HCT-116; assay: Growth inhibition of human HCT116 cells after 48 hrs by SRB assay; format: functional; settings: HCT-116, 48 h; summary of the method: as §1
[8] = system: HCT-15; assay: Growth inhibition of human HCT15 cells after 48 hrs by SRB assay; format: functional; settings: HCT-15, 48 h; summary of the method: as §1
[9] = system: KM12; assay: Growth inhibition of human KM12 cells after 48 hrs by SRB assay; format: functional; settings: KM12, 48 h; summary of the method: as §1
[10] = system: SW-620; assay: Growth inhibition of human SW620 cells after 48 hrs by SRB assay; format: functional; settings: SW-620, 48 h; summary of the method: as §1
[11] = system: SF-268; assay: Growth inhibition of human SF268 cells after 48 hrs by SRB assay; format: functional; settings: SF-268, 48 h; summary of the method: as §1
[12] = system: SF-539; assay: Growth inhibition of human SF539 cells after 48 hrs by SRB assay; format: functional; settings: SF-539, 48 h; summary of the method: as §1
[13] = system: SNB-75; assay: Growth inhibition of human SNB75 cells after 48 hrs by SRB assay; format: functional; settings: SNB-75, 48 h; summary of the method: as §1
[14] = system: U-251; assay: Growth inhibition of human U251 cells after 48 hrs by SRB assay; format: functional; settings: U-251, 48 h; summary of the method: as §1
[15] = system: Malme-3M; assay: Growth inhibition of human MALME-3M cells after 48 hrs by SRB assay; format: functional; summary of the method: as §1
[16] = system: SK-MEL-2; assay: Growth inhibition of human SK-MEL-2 cells after 48 hrs by SRB assay; format: functional; settings: SK-MEL-2, 48 h; summary of the method: as §1
[17] = system: MDA-MB-435; assay: Growth inhibition of human MDA-MB-435 cells after 48 hrs by SRB assay; format: functional; settings: MDA-MB-435, 48 h; summary of the method: as §1
[18] = system: SK-MEL-5; assay: Growth inhibition of human SK-MEL-5 cells after 48 hrs by SRB assay; format: functional; settings: SK-MEL-5, 48 h; summary of the method: as §1
[19] = system: UACC-62; assay: Growth inhibition of human UACC62 cells after 48 hrs by SRB assay; format: functional; settings: UACC-62, 48 h; summary of the method: as §1
[20] = system: OVCAR-4; assay: Growth inhibition of human OVCAR4 cells after 48 hrs by SRB assay; format: functional; settings: OVCAR-4, 48 h; summary of the method: as §1
[21] = system: NCI/ADR-RES; assay: Growth inhibition of human NCI/ADR-RES cells after 48 hrs by SRB assay; format: functional; summary of the method: as §1
[22] = system: SK-OV-3; assay: Growth inhibition of human SKOV3 cells after 48 hrs by SRB assay; format: functional; settings: SK-OV-3, 48 h; summary of the method: as §1
[23] = system: 786-0; assay: Growth inhibition of human 786-0 cells after 48 hrs by SRB assay; format: functional; settings: 786-0, 48 h; summary of the method: as §1
[24] = system: A498; assay: Growth inhibition of human A498 cells after 48 hrs by SRB assay; format: functional; settings: A498, 48 h; summary of the method: as §1
[25] = system: RXF 393; assay: Growth inhibition of human RXF393 cells after 48 hrs by SRB assay; format: functional; settings: RXF 393, 48 h; summary of the method: as §1
[26] = system: TK-10; assay: Growth inhibition of human TK10 cells after 48 hrs by SRB assay; format: functional; settings: TK-10, 48 h; summary of the method: as §1
[27] = system: UO-31; assay: Growth inhibition of human UO31 cells after 48 hrs by SRB assay; format: functional; settings: UO-31, 48 h; summary of the method: as §1
[28] = system: PC-3; assay: Growth inhibition of human PC3 cells after 48 hrs by SRB assay; format: functional; settings: PC-3, 48 h; summary of the method: as §1
[29] = system: DU-145; assay: Growth inhibition of human DU145 cells after 48 hrs by SRB assay; format: functional; settings: DU-145, 48 h; summary of the method: as §1
[30] = system: MCF7; assay: Growth inhibition of human MCF7 cells after 48 hrs by SRB assay; format: functional; settings: MCF7, 48 h; summary of the method: as §1
[31] = Growth inhibition of human Hs 578T cells after 48 hrs by SRB assay; format: functional; summary of the method: as §1
[32] = system: BT-549; assay: Growth inhibition of human BT549 cells after 48 hrs by SRB assay; format: functional; settings: BT-549, 48 h; summary of the method: as §1
[33] = system: T47D; assay: Growth inhibition of human T47D cells after 48 hrs by SRB assay; format: functional; summary of the method: as §1
[34] = system: MDA-MB-468; assay: Growth inhibition of human MDA-MB-468 cells after 48 hrs by SRB assay; format: functional; settings: MDA-MB-468, 48 h; summary of the method: as §1
[35] = system: NCI-H460; assay: Cytotoxicity against human NCI-H460 cells after 72 hrs by SRB assay; format: functional, cell-based; settings: NCI-H460, 72 h
Summary of the method: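 NCI-H460 (ATCC) cells seeded in 96-well plates in growth medium. Scalar drug concentrations added 24 h after plating, then 72 h exposure. Surviving cells stained with sulforhodamine B, OD read at 570 nm. IC50 (50% growth inhibition) fitted from dose–response curves. Mean ± SE of at least three independent experiments.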

COc1cc(C2CC(c3cccc(O)c3)=NN2C(C)=O)cc(OC)c1OC (configuration not stated)
10 µM: TGI ([6]; read-out: pTGI (converted)) | TGI ([24]; read-out: pTGI (converted)) | GI50 [27] | TGI ([30]; read-out: pTGI (converted)) | TGI ([34]; read-out: pTGI (converted))
0.631 µM: GI50 [18]
> 100 µM: TGI ([3]; read-out: pTGI (converted)) | TGI ([4]; read-out: pTGI (converted)) | TGI ([5]; read-out: pTGI (converted)) | TGI ([7]; read-out: pTGI (converted)) | TGI ([8]; read-out: pTGI (converted)) | TGI ([9]; read-out: pTGI (converted)) | TGI ([10]; read-out: pTGI (converted)) | TGI ([11]; read-out: pTGI (converted)) | TGI ([14]; read-out: pTGI (converted)) | TGI ([15]; read-out: pTGI (converted)) | TGI ([16]; read-out: pTGI (converted)) | TGI ([19]; read-out: pTGI (converted)) | TGI ([20]; read-out: pTGI (converted)) | TGI ([22]; read-out: pTGI (converted)) | TGI ([25]; read-out: pTGI (converted)) | TGI ([26]; read-out: pTGI (converted)) | TGI ([27]; read-out: pTGI (converted)) | TGI ([28]; read-out: pTGI (converted)) | TGI ([32]; read-out: pTGI (converted)) | TGI ([33]; read-out: pTGI (converted))
0.251 µM: GI50 [17]
2.51 µM: GI50 [7] | GI50 [14] | GI50 [15] | GI50 [19] | GI50 [22] | GI50 [24]
0.398 µM: GI50 [13]
7.94 µM: GI50 [11] | GI50 [26] | TGI ([31]; read-out: pTGI (converted))
0.1 µM: GI50 [4]
1 µM: GI50 [1] | GI50 [9]
3.16 µM: GI50 [29] | GI50 [33]
1.26 µM: GI50 [21] | GI50 [23]
6.31 µM: GI50 [5] | TGI ([12]; read-out: pTGI (converted)) | GI50 [16] | GI50 [20]
2.3 µM: IC50 [35]
3.98 µM: TGI ([21]; read-out: pTGI (converted)) | TGI ([23]; read-out: pTGI (converted)) | GI50 [25]
5.01 µM: TGI ([1]; read-out: pTGI (converted)) | TGI ([2]; read-out: pTGI (converted)) | GI50 [3] | TGI ([18]; read-out: pTGI (converted)) | GI50 [32]
0.794 µM: GI50 [8] | GI50 [10] | TGI ([17]; read-out: pTGI (converted)) | GI50 [31]
1.58 µM: GI50 [2]
2 µM: GI50 [6] | GI50 [12] | GI50 [28]
0.501 µM: GI50 [30] | GI50 [34]
